Laboratory results reported in the EternaBench riboswitch data.

Test system: MS2 coat protein
Assay: apparent Kd, MS2 coat protein; higher = weaker binding; RNA-MaP array; FMN 200 µM where present
In short: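 Green signal from SNAP-549-labelled MS2 coat protein was normalised to red-channel RNA signal and to the median Fmax of control clusters. The protein was titrated from 0.7 or 1.5 nM, doubling to 3 µM, without and then with constant ligand, over designs transcribed by stalled E. coli RNA polymerase on Illumina sequencing-chip clusters, in 100 mM Tris-HCl pH 7.5, 80 mM KCl, 4 mM MgCl2, BSA, DTT, yeast tRNA and Tween-20. The apparent Kd is the median of filtered per-cluster binding-curve fits.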

[1] = designed as: OFF switch for flavin mononucleotide, no ligand
[2] = ligand present: flavin mononucleotide, designed as: OFF switch for flavin mononucleotide
[3] = designed as: ON switch for flavin mononucleotide, no ligand
[4] = ligand present: flavin mononucleotide, designed as: ON switch for flavin mononucleotide

Sequence	apparent Kd [1]	apparent Kd [2]	apparent Kd [3]	apparent Kd [4]
ACAUGAUCAGGAUAUACAUGAGGAUCACCCAUGUAUUUCAAAAAGGGACUUUCUUAAUGUAGAAGGGAUCUUGU	14.7 nM	33.8 nM		
CCGAUGUGGGUACAGGAUAUGUGGGCCUCCACAUGAGGAUCACCCAUGUCGGAGGCAAAGCGGCUACAGAAGGGUGCGAGCUCGA			11 nM	12.9 nM
GACAUGAGGAUCACCCAUGUCCAUGCAAAAGUAGUUGAGACCAGAAGGACCGUGCGGAGUGCAGGGUAGGAUAUGGAGCCCUCA			28.2 nM	7.34 nM
CGCUGUCACGCAGGAUAUGCAAUGGAUUACAUUGCAGAAGGGCGAUCACAUGAGGAUCACCCAUGUGUAGACAGUGAAGAAGAG			738 nM	45.8 nM
GGUACUCAAAGAGUACCAAUACGAACAUGAGGAUCACCCAUGUAGGAUAUGCUACUCAAAGAGUAGCAGAAGGACAUGUGAAAU	71.5 nM	380 nM		
ACAUGAUCAGGAUAUACAUGAGGAUCACCCAUGUUUAUCAAAAAAAGGCUUUCAUCAUGUAGAAGGGAUCUUGU	20.4 nM	65.7 nM		
UUUUAGUCAGGAUAUACAUUUUUUUAUUUAUUUAUAAUAUUACAUGAGGAUCACCCAUGUAGAAGGGACAUUUU	31.8 nM	26.5 nM		
UUAAUUAUACAAGGAUAUCUAUUGUUGUUUCGACAUACAUGAGGAUCACCCAUGUUAGUAUGUUUAGAGAAGGUGUAUUUUCAG			29 nM	25.7 nM
AAAACGUGAGGAUAUACAUGAGGAUCACCCAUGUGAAACAGGAAAAACUGAAAGAAAAGUAGAAGGCACGAAAA	33.4 nM	50.1 nM		
GUGGUACAUGAGGAUCACCCAUGUUAGGAUAUCGCGUGGUUUUUUGCGGCCGCGCGCGCGAGAAGGGACGUCUU	41.4 nM	31.7 nM		
AGUGUGUGGCAGGAUAUUCUAAUCGUGAGUCGGGAAGAAGGGUCUACAUGAGGAUCACCCAUGUAAGCGGUUGA	132 nM	144 nM		
UUCGUGCAGUUUUGCUGUACGCGUACAUGAGGAUCACCCAUGUAGGAUAUGGUAGGCUUUGCUUACUAGAAGGAUAGUGUGAUC	163 nM	33.8 nM		
UGGCUACAUGAGGAUCACCCAUGUCAGGAUAUGCCGUCGGCUUGCGUUCGUCGUUCGGGUAGAAGGGACUGCGG	85.3 nM	106 nM		
GUCGGAAACGACAAAAGUAGCAUAGGAGAAGGCAUGUCAUAAGACAUGAGGAUCACCCAUGUUCGUGAGGAUAUCCUAUGCUAC			37.3 nM	13.2 nM
UCAGGCUUCGAGAAGGACAUGAGGAUCACCCAUGUGCGUGUGAAGCAGCCGUGAGGCUGCAUCAUGUAGGAUAUCGGAGUCUGU	92.3 nM	554 nM		
GCCCGGGCAGGAUAUGCAGGCCCGGGAAACCGGGCCAUGGGACAUGAGGAUCACCCAUGUAGAAGGGCCCGGGC	17.1 nM	17.3 nM		
UGCGCCAGAGGAUAUCGGGCUCGCAACAUGAGGAUCACCCAUGUAGUAUGGUCUUAUUUUCGAGAAGGCUGUCGUU	20.9 nM	17.4 nM		
GGGAUACACCAGAAGGACAUGAGGAUCACCCAUGUAGGAUAUGGGUACGCCGACAUUGGUCUGCUCUCGGUAGACUUUCCCGAU			203 nM	39.6 nM
GCCUUAUCGGUCAGGAUAUACACUUGUUAGUUGUUGUAGAAGGGACAUGAGGAUCACCCAUGUACAUUACAUUG	23.2 nM	58.5 nM		
AAAUACCGGUGAGGAUAUUUUUAAUAGAACUUUAUGAUAUACAUGAGGAUCACCCAUGUUACUUUAAAGAAGGCAUCGGAUAAA	17.5 nM	15.8 nM		
UGUAUGGACAGAGGAUAUACAGAUAGGAUCUACUAUCAAACAGUCCUAACAUGAGGAUCACCCAUGUAGAAGGCUGUCCAUACU	20.6 nM	82.1 nM		
AGAACAUGAGGAUCACCCAUGUUAAGGUCGGUAAAUAAGGGUGAGGAUAUGCUUAAAAUAAGGAAGCAGAAGGUGCUUGGUGCA			183 nM	195 nM
AAUGAUUCAGGAUAUACAUGAGGAUCACCCAUGUUGGUGUCCCUCCCAAAGUUGCAGUGUAGAAGGGAGUCCCG	131 nM	137 nM		
UCGGCGCGAGGAUAUGCGGUUUGUGCUUCGGGCCCUCGCGUACAUGAGGAUCACCCAUGUAGAAGGCGCGCCGC	201 nM	123 nM		

Sequence	apparent Kd [1]	apparent Kd [2]	apparent Kd [3]	apparent Kd [4]
AAUAGUGACCAGAAGGCGUCGCGUCGAUAGCGACGAGGAUAUGGUGAGUGAGGAGCAAACUCCACAUGAGGAUCACCCAUGUCC			594 nM	89.9 nM
UGAUAGGACAGAGGAUAUACAGAUAGGAUCUACUAUCAAACAGUCCUAACAUGAGGAUCACCCAUGUAGAAGGCUGUCCUAUCU	20.9 nM	79.2 nM		
GUCAGCUCGUGAGGAUAUACAACACUGCUUCGGCAGUGUAUUAAGAUCACAUGAGGAUCACCCAUGUAGAAGGCACGAGCUGAA	13.7 nM	245 nM		
CCGACCUUGGCAGGAUAUAGACUCGAAGUUGAUCCCGCCGGUGGAGACAUGAGGAUCACCCAUGUCUAGAAGGGCCAGUCGAAA	16.2 nM	72.9 nM		
GAAGCACAUGAGGAUCACCCAUGUAAGGAUAUACGUCUGGUCCGGCCGGACCAGUACCGUAGAAGGUACGUAAA	19.1 nM	23 nM		
GUGGUGCAUAUACGUGGAUGUACAUGAGGAUCACCCAUGUAAGAGGAUAUGCGGAUACUAGCUCAGUAGAAGGCUUACAAAUGA	9.74 nM	9.15 nM		
ACAUGAGGAUCACCCAUGUAGAUACUAGAAGGGUAAGACUAGUAGUUACAUGACGACCAAGCAUUACAGGAUAUAGGAAUUGGA			81.2 nM	39.2 nM
CUGCGGUAGGAGAAGGACGGCGGGUUAUUUUCGUACAUGAGGAUCACCCAUGUAGGAUAUCCUACCUCAGGCGGCCUACUACAG	19.9 nM	30 nM		
UACGGGAGUGGAGGAUAUGCGUAGUACGCUAGAGCAGAAGGCCACAUGAGGAUCACCCAUGUGUCGUCGAAUGCGAUACGCUGG	17.6 nM	77.3 nM		
GACAUGGUCCAGAAGGGCUAUUUAUUUAAUUAUUAUUUAGAACAGCAUAGCAGGAUAUGGCUAACAUGAGGAUCACCCAUGUUC			21.5 nM	12.6 nM
AAAAAGUCAGGAUAUGUGAAAAAAAAAAAAAAAAAAAAAAAACAGAAGGGACAUGAGGAUCACCCAUGUAAAAA	54.1 nM	62.3 nM		
AUCCGUCGUGUGAGGAUAUAAGAGUUCAAGGUUGUUUAGAAGGUACAUGAGGAUCACCCAUGUCACCCUGAUUG	14.9 nM	14.9 nM		
GUAGCUAUCGGAGGAUAUUCAUACCGGAAACGGACAUGAGGAUCACCCAUGUGGCGAAAGCCUUGGGAGAAGGCCGAUAGCUAC			601 nM	20.8 nM
GUGCGUGGCUAGGAUAUUGUGGAGUUUAGUCAGCGAGAAGGCGCCACAUGAGGAUCACCCAUGUGGUGUUGCUC	13.1 nM	14.7 nM		
CCUUGACAUGAGGAUCACCCAUGUGAGGAUAUGAUGCGAUCGUCGAAAGACGAUAGCAUCAGAAGGCACAUAUG	23.4 nM	95.7 nM		
AGCUGUGGCCGAGGAUAUCUAACAAUCCCAACCGAAAUAUAAUCGGACAUGAGGAUCACCCAUGUAGAGAAGGCGGUCUCAGCA	208 nM	329 nM		
CAGCGCUGUCGAGAGGAUAUGCGGUGAUGGACAUGAGGAUCACCCAUGUUAGCGAUAGCAUUACGGUAGAAGGCUCUGCAGCUGC			128 nM	21 nM
AUCCGGCGUGUAGGAUAUGGAAAAGAUAAGGAUCCAGAAGGACAUGAGGAUCACCCAUGUACAUGUAAACAGUCAUCACCGGAA	35.3 nM	50.9 nM		
GGAAUUAAGGGAGGAUAUAGGCGACAUGAGGAUCACCCAUGUACGGAGGGCUCUUCCCGUGUUCACUAGAAGGCCCAUGUUACC	16.5 nM	73.7 nM		
CUUCUCGUUGUGAGGAUAUCGUUUUCGUCUCGGAUCGAGAAGGCACAUGAGGAUCACCCAUGUUUGUUGUGGUU	115 nM	103 nM		
AUGAUACAUGAGGAUCACCCAUGUCACCUCACACGAGGAUAUCUGAAUCGAUUAGAUUACGGAGAAGGCGUGGAAA			66.8 nM	20.8 nM
GAUAGGCGAGGAUAUACAUGAGGAUCACCCAUGUAAGUAAGCCUGGCUGAAACUGAAUGUAGAAGGCGCACAUU	18.4 nM	45.1 nM		
AAAGAGCGAGGAUAUACAUGAGGAUCACCCAUGUAAAGAUGCAUGGUCUGAACGUCUGGUAGAAGGCGUAUGAA	135 nM	120 nM		
CAGUACUGAGGAUAUACAUGAGGAUCACCCAUGUGCUUUAGCUAGGAUACUAGCAUCAGUAGAAGGCAGUACUG	12.8 nM	29.4 nM		
